From article PMC3504124 (Journal of the American Chemical Society, 2012)
Blank lines part the entries; values can stand above or below the compound they belong to.

Legend:
SETD2 [1] = biological target: T1, SETD2 (Homo sapiens, UniProt Q9BYW2); test: Filter-paper methylation assay with [3H-Me]-SAM, IC50 against SETD2; assay type: biochemical; details: for preference to SETD2 over other examined methyltransferases: panel of 15 human methyltransferases
T1 sequence (Q9BYW2 1347-1711): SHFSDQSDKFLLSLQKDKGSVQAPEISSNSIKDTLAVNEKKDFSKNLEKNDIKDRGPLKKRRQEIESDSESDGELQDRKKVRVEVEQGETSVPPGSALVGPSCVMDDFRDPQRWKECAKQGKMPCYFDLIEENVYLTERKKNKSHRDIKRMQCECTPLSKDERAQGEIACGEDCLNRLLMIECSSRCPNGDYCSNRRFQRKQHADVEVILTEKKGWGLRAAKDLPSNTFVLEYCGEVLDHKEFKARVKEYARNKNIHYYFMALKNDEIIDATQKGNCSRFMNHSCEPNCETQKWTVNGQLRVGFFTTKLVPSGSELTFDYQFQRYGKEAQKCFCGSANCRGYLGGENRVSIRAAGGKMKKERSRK
Summary of the method: (§1)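 Radiometric filter-paper assay: the methyl group from [3H-Me]-SAM is transferred to a peptide substrate, the peptide is captured by filter binding, and radioactivity is counted by scintillation. For SETD2, both SAM and peptide were below their Km. IC50 was obtained by fitting percent inhibition against inhibitor concentration.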

SET7/9 = biological target: T2, SET7/9 (Homo sapiens, UniProt Q8WTS6); test: Filter-paper methylation assay, IC50 against SET7/9; assay type: biochemical
T2 sequence (Q8WTS6 1-366): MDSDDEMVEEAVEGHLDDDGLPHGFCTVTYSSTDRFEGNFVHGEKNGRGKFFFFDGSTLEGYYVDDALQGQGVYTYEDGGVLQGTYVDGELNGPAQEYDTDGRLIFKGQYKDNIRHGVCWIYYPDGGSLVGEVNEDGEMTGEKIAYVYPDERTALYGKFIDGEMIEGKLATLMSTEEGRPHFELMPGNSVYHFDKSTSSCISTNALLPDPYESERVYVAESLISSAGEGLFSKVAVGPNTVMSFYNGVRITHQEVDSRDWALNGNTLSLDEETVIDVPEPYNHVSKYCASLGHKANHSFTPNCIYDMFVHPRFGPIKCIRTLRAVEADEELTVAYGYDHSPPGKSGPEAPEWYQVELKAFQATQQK
Summary of the method: as §1

SUV39H2 = test: Filter-paper methylation assay, potency against SUV39H2; assay type: biochemical, human
Summary of the method: as §1

DOT1L = details: read-out: in vitro IC50 on DOT1L; cited from earlier work
CARM1 = biological target: T3, CARM1 (Homo sapiens, UniProt Q86X55); test: Filter-paper methylation assay, IC50 against CARM1; assay type: biochemical; details: read-out: IC50 for CARM1
T3 sequence (Q86X55 19-608): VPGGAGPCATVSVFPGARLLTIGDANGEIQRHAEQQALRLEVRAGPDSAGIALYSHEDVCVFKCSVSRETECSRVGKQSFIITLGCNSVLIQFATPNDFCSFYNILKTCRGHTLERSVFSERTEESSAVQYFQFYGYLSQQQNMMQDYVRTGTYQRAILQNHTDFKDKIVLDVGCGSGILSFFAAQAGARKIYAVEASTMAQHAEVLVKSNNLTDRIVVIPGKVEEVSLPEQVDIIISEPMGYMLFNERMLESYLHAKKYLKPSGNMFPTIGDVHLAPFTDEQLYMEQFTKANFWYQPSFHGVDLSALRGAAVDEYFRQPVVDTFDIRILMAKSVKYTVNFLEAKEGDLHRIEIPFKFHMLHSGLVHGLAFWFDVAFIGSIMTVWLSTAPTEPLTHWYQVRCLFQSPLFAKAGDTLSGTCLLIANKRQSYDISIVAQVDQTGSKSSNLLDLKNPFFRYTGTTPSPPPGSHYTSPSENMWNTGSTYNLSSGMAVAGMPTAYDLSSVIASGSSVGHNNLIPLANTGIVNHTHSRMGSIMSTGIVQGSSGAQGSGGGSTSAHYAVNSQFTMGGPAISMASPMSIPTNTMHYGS

PRMT1 = PRMT1 (Homo sapiens, UniProt Q99873); test: Filter-paper methylation assay, IC50 against PRMT1; assay type: biochemical; details: read-out: IC50 for PRMT1
Summary of the method: as §1

SET8 = biological target: T4, SET8 (Homo sapiens, UniProt Q9NQR1); test: Filter-paper methylation assay, IC50 against SET8; assay type: biochemical; details: read-out: IC50 for SET8
T4 sequence (Q9NQR1 232-393 limits assumed): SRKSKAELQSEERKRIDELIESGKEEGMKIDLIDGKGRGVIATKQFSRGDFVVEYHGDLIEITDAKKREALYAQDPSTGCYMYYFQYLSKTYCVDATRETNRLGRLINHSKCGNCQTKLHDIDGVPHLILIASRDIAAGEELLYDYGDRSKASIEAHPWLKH
Summary of the method: as §1

G9a = biological target: T5, G9a (Homo sapiens, UniProt Q96KQ7); test: Filter-paper methylation assay, IC50 against G9a; assay type: biochemical; details: read-out: IC50 for G9a
T5 sequence (Q96KQ7 913-1193): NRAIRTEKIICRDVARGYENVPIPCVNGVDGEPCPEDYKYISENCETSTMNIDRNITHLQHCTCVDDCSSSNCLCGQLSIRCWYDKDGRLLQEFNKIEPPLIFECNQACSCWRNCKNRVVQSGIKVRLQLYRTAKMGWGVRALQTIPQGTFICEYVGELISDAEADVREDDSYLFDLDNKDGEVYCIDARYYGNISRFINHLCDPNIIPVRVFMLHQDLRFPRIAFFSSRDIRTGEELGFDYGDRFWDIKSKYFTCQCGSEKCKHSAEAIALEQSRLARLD

GLP = biological target: T6, GLP (Homo sapiens, UniProt Q9H9B1); test: Filter-paper methylation assay, IC50 against GLP; assay type: biochemical; details: read-out: IC50 for GLP
T6 sequence (Q9H9B1 982-1266): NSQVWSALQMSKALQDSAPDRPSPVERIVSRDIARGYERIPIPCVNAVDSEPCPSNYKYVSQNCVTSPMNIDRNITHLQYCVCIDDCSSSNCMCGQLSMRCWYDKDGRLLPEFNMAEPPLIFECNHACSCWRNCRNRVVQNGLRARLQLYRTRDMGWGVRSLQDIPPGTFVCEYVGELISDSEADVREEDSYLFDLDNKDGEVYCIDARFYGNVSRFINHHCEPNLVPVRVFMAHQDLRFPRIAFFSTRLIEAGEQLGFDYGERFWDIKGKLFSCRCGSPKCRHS
Summary of the method: as §1

SETD2 [2] = biological target: T1, SETD2; test: Kinetics analysis of SETD2-catalyzed methylation; assay type: biochemical

PRMT1, sequence (Q99873 10-352 isoform Q99873-3): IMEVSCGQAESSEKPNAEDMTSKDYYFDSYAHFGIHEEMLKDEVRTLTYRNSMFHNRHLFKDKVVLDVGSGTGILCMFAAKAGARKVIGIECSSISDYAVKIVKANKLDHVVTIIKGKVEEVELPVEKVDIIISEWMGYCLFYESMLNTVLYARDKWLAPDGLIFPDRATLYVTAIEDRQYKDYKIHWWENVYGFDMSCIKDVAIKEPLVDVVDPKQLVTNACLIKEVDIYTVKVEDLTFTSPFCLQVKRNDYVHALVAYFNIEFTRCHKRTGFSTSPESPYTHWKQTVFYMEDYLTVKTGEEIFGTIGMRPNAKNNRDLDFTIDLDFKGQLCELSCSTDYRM

potency against SETD2 relative to sinefungin 2, 3a and 3b (SETD2 [1]; fold higher potency): more than 10 fold
preference to SETD2 over other examined methyltransferases (SETD2 [1]): 10~100 fold
drop in potency from 3c to 3d on SET7/9 (SET7/9): 10~50 fold
SMILES: Nc1ncnc2c1ncn2[C@@H]1O[C@H](C[C@H](CC[C@H](N)C(=O)O)NCc2ccccc2)[C@@H](O)[C@H]1O [3d, N-benzyl sinefungin]
drop in potency from 3c to 3d on SUV39H2 (SUV39H2): 10~50 fold

SMILES: CCCNC(CCC(N)C(=O)O)C[C@H]1O[C@@H](n2cnc3c(N)ncnc32)[C@H](O)[C@@H]1O (stereo partly shown) [3c, N-propyl sinefungin]
preference to SETD2 over other examined methyltransferases (SETD2 [1]): 2~200 fold
IC50 (SET7/9; read-out: IC50 for SET7/9): 2.2 ± 0.4 µM
IC50 (CARM1): 2.96 ± 0.3 µM
IC50 (PRMT1): 9.5 ± 0.4 µM
IC50 (SET8): > 100 µM
IC50 (G9a): > 100 µM
IC50 (GLP): > 100 µM
enhancement of Kd by presence of SETD2's substrate (SETD2 [2]): 8 fold
β (SETD2 [2]; factor by which binding of inhibitor or substrate affects binding of the other): 0.12 ± 0.01
IC50 (SETD2 [2]; read-out: calculated IC50 against SETD2, calculated from kinetic constants): 0.6 µM
Kd (SETD2 [2]; read-out: βKd to bind SETD2, presence of substrate): 0.043 ± 0.004 µM
mechanism of inhibition versus peptide substrate (SETD2 [2]; varied inhibitor, fixed SAM (0.8 μM)): noncompetitive
mechanism of inhibition versus SAM cofactor (SETD2 [2]; varied inhibitor, fixed substrate (4 μM)): competitive

Km (SETD2 [2]; read-out: Km,SAM of SETD2, absence of Pr-SNF): 1.21 ± 0.05 µM
SMILES: C[S+](CC[C@H](N)C(=O)[O-])C[C@H]1O[C@@H](n2cnc3c(N)ncnc32)[C@H](O)[C@@H]1O (stereo partly shown) [SAM, S-adenosylmethionine, reference compound]
